Data reported in ChEMBL document CHEMBL1138199, “Identification of compounds with anti-West Nile Virus activity” (J Med Chem, 2006).

What was measured:
West Nile virus [1] = assay: Inhibition of West Nile viral Rluc-Neo-Rep in BHK21 cell line; type: functional, organism-based; settings: BHK-21
In short: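 BHK-21 cell line stably carrying Rluc-Neo-Rep replicon; inhibition read as suppression of Renilla luciferase signal. Initial screen at 30 µM, 1% DMSO final; EC50 (µM) then determined.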

BHK-21 [2] = assay: Cytotoxicity against BHK21 cell line by MTT assay; type: functional; settings: Mesocricetus auratus
In short: (§1)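 MTT cytotoxicity assay run in BHK-21 and Vero cells on compounds giving >50% Rluc inhibition in the primary screens; CC50 reported in µM.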

[3] = Therapeutic index (CC50/EC50) in BHK21 cells; type: cell-based, BHK-21; settings: hamster, read-out: Ratio CC50/EC50
In short: (§2)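 TI computed as CC50/EC50, using MTT CC50 and replicon EC50 in BHK-21 cells, or MTT CC50 and Rluc-FL-WNV EC50 in Vero cells.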

West Nile virus [4] = assay: Inhibition of Rluc-FL-WNV replicon in Vero cells; type: functional, organism-based
In short: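 Vero cells infected with full-length WNV carrying Renilla luciferase reporter (Rluc-FL-WNV), covering entry, replication and assembly; inhibition read as suppression of luciferase signal. Compounds first screened at 30 µM in 1% DMSO final, then EC50 (µM) determined.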

Vero [5] = assay: Cytotoxicity against Vero cells by MTT assay; type: functional; settings: Chlorocebus sabaeus; in short: as §1
[6] = Therapeutic index (CC50/EC50) in Vero cells; type: cell-based; settings: monkey, read-out: Ratio CC50/EC50; in short: as §2
BHK-21 [7] = assay: Inhibition of West Nile virus VLP replicon in BHK21 cell line; type: functional, cell-based; settings: Mesocricetus auratus
In short: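 Naive BHK-21 cells infected with virus-like particles, made by expressing WNV structural proteins in cells carrying the Rluc-Neo-Rep replicon, which package replicon RNA. This captures entry and replication but not assembly. Inhibition is read as suppression of Renilla luciferase signal. Compounds were given in 1% DMSO final, and EC50 is in µM.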

Vero [8] = assay: Inhibition of West Nile viral Rluc-Neo-Rep in Vero cells; type: functional, cell-based; settings: Chlorocebus sabaeus
In short: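 Vero cells containing the Rluc-Neo-Rep replicon, used to check cell-line dependence; inhibition measured as suppression of Renilla luciferase signal, EC50 in µM.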

West Nile virus [9] = assay: Activity against West Nile virus RlucRep RNA translation in BHK21 cells at 100 uM, 2 hr post transfection; type: functional, BHK-21
In short: (§3)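 BHK cells transfected with WN RlucRep RNA (transient replicon), incubated with compound at 33 or 100 µM; luciferase read at 2, 4 and 72 h post-transfection. 2 and 4 h signals report viral translation, 72 h reports RNA synthesis. Activity given as percent of luciferase signal versus mock-treated transfection; average of two to three experiments.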

West Nile virus [10] = assay: Activity against West Nile virus RlucRep RNA translation in BHK21 cells at 33 uM, 4 h post transfection; type: functional, BHK-21; in short: as §3
West Nile virus [11] = assay: Activity against West Nile virus RlucRep RNA translation in BHK21 cells at 100 uM, 4 hr post transfection; type: functional, BHK-21; in short: as §3
West Nile virus [12] = assay: Activity against West Nile virus RlucRep RNA synthesis in BHK21 cells at 33 uM, 72 hr post transfection; type: functional, BHK-21; in short: as §3
West Nile virus [13] = assay: Activity against West Nile virus RlucRep RNA synthesis in BHK21 cells at 100 uM, 72 h post transfection; type: functional, BHK-21; in short: as §3
West Nile virus [14] = assay: Activity against West Nile virus RlucRep RNA translation in BHK21 cells at 33 uM, 2 hr post transfection; type: functional, BHK-21; in short: as §3
West Nile virus [15] = assay: Inhibition of West Nile virus in vero cells at 11 uM; values are per cent of control
West Nile virus [16] = assay: Inhibition of West Nile virus in Vero cells at 33 uM; values are per cent of control
West Nile virus [17] = assay: Inhibition of West Nile virus in Vero cells at 0.4 uM; values are per cent of control
West Nile virus [18] = assay: Inhibition of West Nile virus in Vero cells at 1.2 uM; values are per cent of control
West Nile virus [19] = assay: Inhibition of West Nile virus in Vero cells at 3.7 uM; values are per cent of control
West Nile virus [20] = assay: Inhibition of West Nile virus in Vero cells at 100 uM; values are per cent of control

Structure (SMILES) | EC50 (West Nile virus [1]) [µM] | CC50 (BHK-21 [2]) [µM] | selectivity ratio [3] | EC50 (West Nile virus [4]) [µM] | CC50 (Vero [5]) [µM] | selectivity ratio [6] | EC50 (BHK-21 [7]) [µM] | EC50 (Vero [8]) [µM] | Activity (West Nile virus [9]) [%] | Activity (West Nile virus [10]) [%] | Activity (West Nile virus [11]) [%] | Activity (West Nile virus [12]) [%] | Activity (West Nile virus [13]) [%] | Activity (West Nile virus [14]) [%] | remaining activity at 11 µM (West Nile virus [15]) [%] | remaining activity at 33 µM (West Nile virus [16]) [%] | remaining activity at 0.4 µM (West Nile virus [17]) [%] | remaining activity at 1.2 µM (West Nile virus [18]) [%] | remaining activity at 3.7 µM (West Nile virus [19]) [%] | remaining activity at 100 µM (West Nile virus [20]) [%]
O=C(c1ccccc1)N1N=C(c2cccs2)CC1c1ccc(Cl)cc1 (stereo unspecified) | 17 | > 300 | > 18 | 23 | > 300 | > 13 | 15 | 15 | – | – | – | – | – | – | – | – | – | – | – | –
CN1CCN(C(=O)c2cccc3c(NC4CCN(Cc5ccccc5)CC4)c4ccccc4nc23)CC1 | 15 | 300 | 20 | 22 | 80 | 3.6 | 20 | – | – | – | – | – | – | – | – | – | – | – | – | –
CN1CCN(c2cc(-c3ccc(C(C)(C)C)cc3)nc3ccccc23)CC1 | 14.5 | 50 | 3.4 | 15 | 20 | 1.3 | 8 | – | – | – | – | – | – | – | – | – | – | – | – | –
O=C(Cc1ccc(Cl)cc1)N1N=C(c2cccs2)CC1c1ccc([N+](=O)[O-])cc1 (stereo unspecified) | 11 | > 300 | > 27 | 25 | > 300 | > 12 | 8 | 7 | 81 | 92 | 93 | 12 | 16 | 80 | 55 | 23 | 100 | 92 | 90 | 23
CN1CCN(c2cc(-c3ccc(C(C)(C)C)cc3)c3ccccc3n2)CC1 | 17 | 110 | 6.5 | 30 | 25 | 0.8 | 20 | – | – | – | – | – | – | – | – | – | – | – | – | –
CN1CCN(Cc2ccc3c(c2)Oc2ccccc2C3)CC1 | > 30 | 200 | < 6.7 | > 30 | 90 | < 3 | 28 | – | – | – | – | – | – | – | – | – | – | – | – | –
CN1CCN(C(=O)c2ccc3c(NC4CCN(Cc5ccccc5)CC4)c4ccccc4nc3c2)CC1 | 15.5 | 150 | 9.7 | 30 | 80 | 2.7 | 8 | – | – | – | – | – | – | – | – | – | – | – | – | –
CCN(CC)C(=O)c1cccc2c(NCCc3c[nH]c4ccccc34)c3ccccc3nc12 | 9.2 | 150 | 16 | 20 | 50 | 2.5 | 9 | – | – | – | – | – | – | – | – | – | – | – | – | –
O=C(c1cccc2c(NCCc3c[nH]c4ccccc34)c3ccccc3nc12)N1CCOCC1 | 20 | 250 | 13 | > 30 | 60 | < 2 | 23 | – | – | – | – | – | – | – | – | – | – | – | – | –
CCN(CC)C(=O)c1ccc2c(NC3CCN(Cc4ccccc4)CC3)c3ccccc3nc2c1 | 12.5 | 150 | 12 | 20 | 55 | 2.7 | 6 | – | – | – | – | – | – | – | – | – | – | – | – | –
CCN(CC)C(=O)c1cccc2c(NC3CCN(Cc4ccccc4)CC3)c3ccccc3nc12 | 8 | 350 | 44 | 22 | 75 | 3.4 | 20 | – | – | – | – | – | – | – | – | – | – | – | – | –
CN1CCN(Cc2ccc3c(c2)Oc2ccccc2C3O)CC1 (stereo unspecified) | 13.5 | 325 | 24 | 10 | 50 | 5 | 4 | – | – | – | – | – | – | – | – | – | – | – | – | –
CN1CCN(C(=O)c2cccc3c(NCCc4c[nH]c5ccccc45)c4ccccc4nc23)CC1 | 10.5 | 150 | 14 | 18 | 50 | 2.8 | 17 | – | – | – | – | – | – | – | – | – | – | – | – | –
CN1CCN(C(=O)c2ccc3c(Oc4ccccc4)c4ccccc4nc3c2)CC1 | 28 | 100 | 3.6 | 28 | 40 | 1.4 | 18 | – | – | – | – | – | – | – | – | – | – | – | – | –
CN1CCN(C(=O)c2cccc3c(Oc4ccccc4)c4ccccc4nc23)CC1 | 20 | 150 | 7.5 | 20 | 50 | 2.5 | 20 | – | – | – | – | – | – | – | – | – | – | – | – | –
O=C(c1cccc2c(Oc3ccccc3)c3ccccc3nc12)N1CCOCC1 | > 30 | 155 | < 5.1 | 22 | 45 | 2 | > 30 | – | – | – | – | – | – | – | – | – | – | – | – | –
O=C(c1cccc2c(NC3CCN(Cc4ccccc4)CC3)c3ccccc3nc12)N1CCOCC1 | 20 | 300 | 15 | > 30 | 90 | < 3 | 20 | – | – | – | – | – | – | – | – | – | – | – | – | –
COc1c(C)c2c(c(O)c1C/C=C(\C)CCC(=O)O)C(=O)OC2 [MYCOPHENOLIC ACID] | 1.4 | – | – | 0.04 | – | – | 0.04 | 0.08 | – | – | – | – | – | – | – | – | – | – | – | –
NC(=O)c1ncn([C@@H]2O[C@H](CO)[C@@H](O)[C@H]2O)n1 [RIBAVIRIN] | 18 | – | – | 30 | – | – | 1.1 | 119 | – | – | – | – | – | – | – | – | – | – | – | –
